Assays:
[1] = Inhibition of Yersinia pestis YopH expressed in Escherichia coli
Method in brief: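 GST-YopH was purified on glutathione-Sepharose and dialysed into 30 mM Tris, 150 mM NaCl, then with 1 mM DTT. Assayed with pNPP at Km (1 mM), 30°C, 0.15 M Bis-Tris pH 6.0, 1.0 mM DTT, 5% DMSO final. Compound (0.0128–1000 μM) was preincubated 10 min at RT, then reacted 20 min. NaOH quench, A405 with the no-enzyme blank subtracted, IC50 by the hyperbolic fit.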

[2] = molecular target: T1, Tyrosine-protein phosphatase non-receptor type 7 (Homo sapiens, UniProt P35236); test: Inhibition of HePTP
T1 sequence (P35236 whole entry): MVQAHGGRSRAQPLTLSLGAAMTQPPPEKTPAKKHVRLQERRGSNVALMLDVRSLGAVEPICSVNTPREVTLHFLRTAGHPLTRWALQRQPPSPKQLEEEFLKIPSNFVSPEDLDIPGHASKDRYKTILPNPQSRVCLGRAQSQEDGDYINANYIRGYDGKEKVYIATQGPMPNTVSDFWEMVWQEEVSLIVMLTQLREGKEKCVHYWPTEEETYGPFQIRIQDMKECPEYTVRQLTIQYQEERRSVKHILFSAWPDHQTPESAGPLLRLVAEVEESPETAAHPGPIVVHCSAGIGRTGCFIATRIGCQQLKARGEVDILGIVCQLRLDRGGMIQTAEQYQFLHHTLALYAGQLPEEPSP
Method in brief: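 pNPP was held at its Km of 2.5 mM for HePTP. Assay at 30°C in 0.15 M Bis-Tris pH 6.0 (ionic strength 150 mM, NaCl), 1.0 mM DTT, 5% DMSO final. Compound (0.0128–1000 μM) and enzyme were preincubated 10 min at RT, then reacted 20 min with substrate. NaOH quench, A405 minus the no-enzyme blank. IC50 fit to Vi/V0 = IC50/(IC50+[I]).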

[3] = molecular target: T2, Tyrosine-protein phosphatase non-receptor type 1 (Homo sapiens, UniProt P18031); test: Inhibition of PTP1B
T2 sequence (P18031 whole entry): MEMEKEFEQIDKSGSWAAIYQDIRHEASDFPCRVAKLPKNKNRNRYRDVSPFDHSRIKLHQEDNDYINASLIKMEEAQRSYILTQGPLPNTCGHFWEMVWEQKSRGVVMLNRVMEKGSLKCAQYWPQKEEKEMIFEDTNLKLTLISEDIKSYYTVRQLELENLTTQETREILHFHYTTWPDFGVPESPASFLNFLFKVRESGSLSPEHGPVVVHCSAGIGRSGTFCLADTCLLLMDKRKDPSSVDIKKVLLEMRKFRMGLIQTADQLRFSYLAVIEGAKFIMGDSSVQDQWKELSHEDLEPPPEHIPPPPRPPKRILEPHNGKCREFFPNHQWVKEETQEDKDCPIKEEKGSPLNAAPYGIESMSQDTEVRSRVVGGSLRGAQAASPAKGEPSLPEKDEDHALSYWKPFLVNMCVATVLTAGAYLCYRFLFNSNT
Method in brief: (§1)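 Hydrolysis of pNPP at its Km (1 mM) was measured at 30°C in 0.15 M Bis-Tris pH 6.0, ionic strength 150 mM with NaCl, 1.0 mM DTT, 5% DMSO final. Enzyme and compound (0.0128–1000 μM, 5-fold steps) were preincubated 10 min at room temperature, then reacted 20 min. The reaction was quenched with 1 M NaOH and read at 405 nm, with the no-enzyme background subtracted. IC50 came from the fit Vi/V0 = IC50/(IC50+[I]).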

[4] = molecular target: T3, Tyrosine-protein phosphatase non-receptor type 2 (Homo sapiens, UniProt P17706); test: Inhibition of TCPTP; method in brief: as §1
T3 sequence (P17706 whole entry): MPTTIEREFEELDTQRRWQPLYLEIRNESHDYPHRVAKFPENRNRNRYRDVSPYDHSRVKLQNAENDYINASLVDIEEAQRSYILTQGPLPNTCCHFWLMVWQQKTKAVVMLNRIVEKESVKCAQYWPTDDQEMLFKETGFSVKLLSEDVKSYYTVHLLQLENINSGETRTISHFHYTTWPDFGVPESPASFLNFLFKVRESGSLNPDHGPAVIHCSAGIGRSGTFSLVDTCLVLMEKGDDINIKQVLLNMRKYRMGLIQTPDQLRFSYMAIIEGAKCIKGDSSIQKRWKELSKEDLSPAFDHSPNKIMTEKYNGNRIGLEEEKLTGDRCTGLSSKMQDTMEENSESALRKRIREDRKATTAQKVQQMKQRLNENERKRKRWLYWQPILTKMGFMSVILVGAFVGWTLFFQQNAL

[5] = molecular target: T4, Receptor-type tyrosine-protein phosphatase C (Homo sapiens, UniProt P08575); test: Inhibition of CD45; method in brief: as §1
T4 sequence (P08575 whole entry): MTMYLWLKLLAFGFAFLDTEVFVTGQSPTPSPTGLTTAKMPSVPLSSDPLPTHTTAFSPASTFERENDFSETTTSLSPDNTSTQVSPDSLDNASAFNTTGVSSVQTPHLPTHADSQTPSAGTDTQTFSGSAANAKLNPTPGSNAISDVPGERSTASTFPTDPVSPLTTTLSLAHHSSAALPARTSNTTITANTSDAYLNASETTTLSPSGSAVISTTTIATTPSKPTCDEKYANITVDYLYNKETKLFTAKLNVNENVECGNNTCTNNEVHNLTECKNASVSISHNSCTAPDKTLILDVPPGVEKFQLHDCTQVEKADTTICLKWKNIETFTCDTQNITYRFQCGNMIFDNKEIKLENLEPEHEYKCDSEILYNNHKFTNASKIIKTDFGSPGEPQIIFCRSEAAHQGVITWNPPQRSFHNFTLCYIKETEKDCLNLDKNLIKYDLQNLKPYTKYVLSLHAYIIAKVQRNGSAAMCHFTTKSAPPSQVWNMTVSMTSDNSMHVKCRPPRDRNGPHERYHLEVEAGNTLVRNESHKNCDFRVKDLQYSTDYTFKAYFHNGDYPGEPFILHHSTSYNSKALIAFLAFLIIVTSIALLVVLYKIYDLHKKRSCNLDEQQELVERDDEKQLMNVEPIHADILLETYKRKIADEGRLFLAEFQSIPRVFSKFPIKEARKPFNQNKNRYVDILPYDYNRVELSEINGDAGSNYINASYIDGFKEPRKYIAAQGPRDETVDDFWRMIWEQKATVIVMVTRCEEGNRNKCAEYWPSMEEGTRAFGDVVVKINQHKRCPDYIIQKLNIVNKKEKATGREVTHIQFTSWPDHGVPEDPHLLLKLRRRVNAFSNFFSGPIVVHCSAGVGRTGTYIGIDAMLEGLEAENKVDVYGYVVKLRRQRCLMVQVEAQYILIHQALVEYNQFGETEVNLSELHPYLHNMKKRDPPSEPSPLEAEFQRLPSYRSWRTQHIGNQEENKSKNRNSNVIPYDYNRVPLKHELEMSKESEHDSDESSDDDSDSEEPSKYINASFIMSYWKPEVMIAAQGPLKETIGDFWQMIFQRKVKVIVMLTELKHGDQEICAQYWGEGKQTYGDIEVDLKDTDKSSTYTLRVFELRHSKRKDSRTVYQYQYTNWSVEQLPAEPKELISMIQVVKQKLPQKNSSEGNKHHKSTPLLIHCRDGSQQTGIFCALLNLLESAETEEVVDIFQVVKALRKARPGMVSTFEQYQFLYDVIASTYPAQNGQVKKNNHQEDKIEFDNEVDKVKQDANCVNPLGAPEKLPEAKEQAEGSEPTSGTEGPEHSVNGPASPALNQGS

[6] = molecular target: Dual specificity protein phosphatase 3 (Homo sapiens, UniProt P51452); test: Inhibition of VHR
Method in brief: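 VHR was assayed with pNPP at its Km of 1.5 mM, at 30°C in 0.15 M Bis-Tris pH 6.0 (150 mM ionic strength, NaCl), 1.0 mM DTT, 5% DMSO final. Eight compound concentrations from 0.0128 to 1000 μM were preincubated 10 min at RT, then reacted 20 min. NaOH quench, read at 405 nm with the enzyme-free blank corrected. IC50 from Vi/V0 = IC50/(IC50+[I]).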

Chain of Dual specificity protein phosphatase 3 (P51452 whole entry): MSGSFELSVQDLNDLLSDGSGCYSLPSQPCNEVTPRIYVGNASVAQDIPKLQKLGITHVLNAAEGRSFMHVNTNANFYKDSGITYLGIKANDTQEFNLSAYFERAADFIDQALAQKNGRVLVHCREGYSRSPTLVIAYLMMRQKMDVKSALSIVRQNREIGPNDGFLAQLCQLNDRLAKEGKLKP

Row | Compound | IC50 [1] | IC50 [2] | IC50 [3] | IC50 [4] | IC50 [5] | IC50 [6]
1 | CC1(C)CC(NCc2ccc(-c3ccc(O)c(C(=O)O)c3)o2)CC(C)(C)N1[O] | 50 µM | > 1000 µM | > 1000 µM | 685 µM | > 1000 µM | 241 µM
2 | COC(=O)c1cc(NC(=O)CCCC(=O)NC2CC(C)(C)N([O])C(C)(C)C2)ccc1O | > 1000 µM | > 1000 µM | > 1000 µM | > 1000 µM | > 1000 µM | > 1000 µM
3 | CC1(C)CC(NC(=O)CCCC(=O)Nc2ccc(O)c(C(=O)O)c2)CC(C)(C)N1[O] | 336 µM | > 1000 µM | > 1000 µM | > 1000 µM | > 1000 µM | 1000 µM
4 | COC(=O)c1cc(-c2ccc(CNC3CC(C)(C)N([O])C(C)(C)C3)o2)ccc1O | > 1000 µM | > 1000 µM | > 1000 µM | > 1000 µM | > 1000 µM | 850 µM
5 | CC1(C)CC(NC(=O)/C=C/c2ccc(-c3cccc([N+](=O)[O-])c3)o2)CC(C)(C)N1[O] | 46 µM | 211 µM | 1000 µM | 260 µM | > 1000 µM | 200 µM
6 | CC1(C)CC(NC(=O)/C=C/c2ccc(-c3ccc([N+](=O)[O-])cc3)o2)CC(C)(C)N1[O] | 47 µM | > 1000 µM | > 1000 µM | > 1000 µM | > 1000 µM | 1000 µM
7 | CC1(C)CC(NC(=O)/C=C/c2ccc(-c3ccc(O)c(C(=O)O)c3)o2)CC(C)(C)N1[O] | 3 µM | 7.5 µM | 24 µM | 14 µM | 14 µM | 12 µM

From ChEMBL document CHEMBL1147128, “Development of molecular probes for second-site screening and design of protein tyrosine phosphatase inhibitors” (J Med Chem, 2007)
